Measurements reported in ChEMBL document CHEMBL4118021, “Studies of TAK1-centered polypharmacology with novel covalent TAK1 inhibitors” (Bioorg Med Chem, 2017).

What was measured:
Type in all cases: cell-based
[1] = biological target: Cyclin-dependent kinase 1 (Homo sapiens) (UniProt P06493); assay: Inhibition of CDC2 in human SKCO1 cells at 1 uM after 4 hrs using biotin labeled DLKPQNLLIDDK probe by mass-spectrometric analysis relative to control
[2] = biological target: T1, Inhibitor of nuclear factor kappa-B kinase subunit beta (Homo sapiens) (UniProt O14920); assay: Inhibition of IKKb in human SKCO1 cells at 1 uM after 4 hrs using biotin labeled DLKPENIVLQQGEQR probe by mass-spectrometric analysis relative to control
T1 sequence (whole entry): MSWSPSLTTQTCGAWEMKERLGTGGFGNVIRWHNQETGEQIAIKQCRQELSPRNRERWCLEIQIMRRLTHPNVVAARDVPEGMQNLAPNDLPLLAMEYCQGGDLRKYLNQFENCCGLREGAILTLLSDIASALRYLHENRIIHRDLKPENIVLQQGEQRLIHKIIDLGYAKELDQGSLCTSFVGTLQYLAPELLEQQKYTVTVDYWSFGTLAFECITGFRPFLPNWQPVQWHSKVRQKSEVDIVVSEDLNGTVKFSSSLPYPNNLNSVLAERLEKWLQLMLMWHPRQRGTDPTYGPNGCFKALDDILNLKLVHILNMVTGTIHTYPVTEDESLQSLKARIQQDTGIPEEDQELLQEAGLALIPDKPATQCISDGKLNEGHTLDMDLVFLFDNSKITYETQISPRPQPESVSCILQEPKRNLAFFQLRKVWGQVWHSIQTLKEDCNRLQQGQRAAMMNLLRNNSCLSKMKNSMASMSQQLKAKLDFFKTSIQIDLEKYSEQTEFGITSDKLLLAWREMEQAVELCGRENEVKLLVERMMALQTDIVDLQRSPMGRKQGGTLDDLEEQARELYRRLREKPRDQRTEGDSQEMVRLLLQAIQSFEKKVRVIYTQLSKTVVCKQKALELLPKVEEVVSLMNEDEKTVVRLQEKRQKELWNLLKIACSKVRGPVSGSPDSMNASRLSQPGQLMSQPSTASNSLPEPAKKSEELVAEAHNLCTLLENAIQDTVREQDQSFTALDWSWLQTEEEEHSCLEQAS

[3] = biological target: T2, Mitogen-activated protein kinase kinase kinase kinase 3 (Homo sapiens) (UniProt Q8IVH8); assay: Inhibition of KHS2 in human SKCO1 cells at 1 uM after 4 hrs using biotin labeled NVNTGELAAIKVIK probe by mass-spectrometric analysis relative to control
T2 sequence (whole entry): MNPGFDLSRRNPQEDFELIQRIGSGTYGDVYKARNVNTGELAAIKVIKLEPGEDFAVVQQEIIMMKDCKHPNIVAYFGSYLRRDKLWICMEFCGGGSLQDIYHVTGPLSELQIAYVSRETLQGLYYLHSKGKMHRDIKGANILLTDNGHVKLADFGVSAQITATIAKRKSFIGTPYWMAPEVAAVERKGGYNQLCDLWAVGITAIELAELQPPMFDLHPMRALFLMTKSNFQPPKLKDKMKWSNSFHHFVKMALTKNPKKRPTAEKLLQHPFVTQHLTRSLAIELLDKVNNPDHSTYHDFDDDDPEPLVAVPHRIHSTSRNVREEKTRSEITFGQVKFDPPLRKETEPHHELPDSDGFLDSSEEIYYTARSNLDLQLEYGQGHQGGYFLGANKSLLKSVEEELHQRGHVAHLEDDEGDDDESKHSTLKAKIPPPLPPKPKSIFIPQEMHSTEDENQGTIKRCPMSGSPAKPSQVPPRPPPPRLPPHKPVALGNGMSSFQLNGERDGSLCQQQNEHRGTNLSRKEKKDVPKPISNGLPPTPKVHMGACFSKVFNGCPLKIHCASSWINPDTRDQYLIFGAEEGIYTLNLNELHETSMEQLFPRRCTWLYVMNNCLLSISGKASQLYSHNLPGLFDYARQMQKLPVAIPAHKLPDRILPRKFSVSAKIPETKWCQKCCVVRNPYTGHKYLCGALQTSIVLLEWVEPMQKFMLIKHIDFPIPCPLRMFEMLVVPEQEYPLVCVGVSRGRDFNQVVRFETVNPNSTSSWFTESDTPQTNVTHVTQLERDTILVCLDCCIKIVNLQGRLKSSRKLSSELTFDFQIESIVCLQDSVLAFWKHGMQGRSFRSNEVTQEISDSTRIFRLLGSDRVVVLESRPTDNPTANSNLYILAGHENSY

[4] = biological target: Dual specificity mitogen-activated protein kinase kinase 1 (Homo sapiens) (UniProt Q02750); assay: Inhibition of MAP2K1 in human SKCO1 cells at 1 uM after 4 hrs using biotin labeled KLIHLEIKPAIR probe by mass-spectrometric analysis relative to control; details: pooled result: one value given for 2 cell lines, strains, targets or settings
Chain of Dual specificity mitogen-activated protein kinase kinase 1 (Homo sapiens) (Q02750 whole entry): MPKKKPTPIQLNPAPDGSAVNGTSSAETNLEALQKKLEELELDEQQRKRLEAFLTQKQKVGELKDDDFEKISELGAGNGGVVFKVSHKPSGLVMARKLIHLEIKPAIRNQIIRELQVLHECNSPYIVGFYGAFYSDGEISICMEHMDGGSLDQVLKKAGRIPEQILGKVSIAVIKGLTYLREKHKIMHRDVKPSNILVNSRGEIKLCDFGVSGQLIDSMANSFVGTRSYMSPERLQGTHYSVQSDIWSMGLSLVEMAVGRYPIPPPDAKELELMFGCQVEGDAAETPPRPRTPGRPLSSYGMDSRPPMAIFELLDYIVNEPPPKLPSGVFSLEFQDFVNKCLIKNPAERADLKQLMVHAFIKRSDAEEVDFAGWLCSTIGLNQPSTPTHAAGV

[5] = biological target: Serine/threonine-protein kinase MARK2 (Homo sapiens) (UniProt Q7KZI7); assay: Inhibition of MARK2 in human SKCO1 cells at 1 uM after 4 hrs using biotin labeled DLKAENLLLDADMNIK probe by mass-spectrometric analysis relative to control
Chain of Serine/threonine-protein kinase MARK2 (Homo sapiens) (Q7KZI7 whole entry): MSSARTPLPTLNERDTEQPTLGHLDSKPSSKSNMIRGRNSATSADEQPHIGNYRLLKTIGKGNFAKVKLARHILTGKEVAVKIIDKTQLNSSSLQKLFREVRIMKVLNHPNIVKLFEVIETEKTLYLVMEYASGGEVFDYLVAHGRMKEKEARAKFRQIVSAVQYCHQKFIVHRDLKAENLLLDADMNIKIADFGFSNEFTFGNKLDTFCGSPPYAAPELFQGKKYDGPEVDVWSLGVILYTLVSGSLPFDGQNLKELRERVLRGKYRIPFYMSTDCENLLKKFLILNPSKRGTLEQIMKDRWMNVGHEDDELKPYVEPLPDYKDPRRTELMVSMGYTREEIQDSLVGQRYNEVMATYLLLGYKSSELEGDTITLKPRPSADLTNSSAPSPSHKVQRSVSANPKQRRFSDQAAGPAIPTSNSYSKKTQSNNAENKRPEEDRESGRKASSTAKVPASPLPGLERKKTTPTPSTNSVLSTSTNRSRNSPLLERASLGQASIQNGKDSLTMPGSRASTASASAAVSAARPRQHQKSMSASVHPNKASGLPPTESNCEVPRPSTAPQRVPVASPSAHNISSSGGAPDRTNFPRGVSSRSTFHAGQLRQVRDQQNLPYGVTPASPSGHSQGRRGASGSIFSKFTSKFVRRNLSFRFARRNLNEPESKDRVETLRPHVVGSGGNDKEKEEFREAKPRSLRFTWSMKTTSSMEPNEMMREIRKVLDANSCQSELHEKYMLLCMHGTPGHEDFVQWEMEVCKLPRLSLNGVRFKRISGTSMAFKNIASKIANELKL

[6] = biological target: Phosphatidylinositol 4-kinase beta (Homo sapiens) (UniProt Q9UBF8); assay: Inhibition of PI4KB in human SKCO1 cells at 1 uM after 4 hrs using biotin labeled VPHTQAVVLNSKDK probe by mass-spectrometric analysis relative to control
Chain of Phosphatidylinositol 4-kinase beta (Homo sapiens) (Q9UBF8 2-816 limits assumed): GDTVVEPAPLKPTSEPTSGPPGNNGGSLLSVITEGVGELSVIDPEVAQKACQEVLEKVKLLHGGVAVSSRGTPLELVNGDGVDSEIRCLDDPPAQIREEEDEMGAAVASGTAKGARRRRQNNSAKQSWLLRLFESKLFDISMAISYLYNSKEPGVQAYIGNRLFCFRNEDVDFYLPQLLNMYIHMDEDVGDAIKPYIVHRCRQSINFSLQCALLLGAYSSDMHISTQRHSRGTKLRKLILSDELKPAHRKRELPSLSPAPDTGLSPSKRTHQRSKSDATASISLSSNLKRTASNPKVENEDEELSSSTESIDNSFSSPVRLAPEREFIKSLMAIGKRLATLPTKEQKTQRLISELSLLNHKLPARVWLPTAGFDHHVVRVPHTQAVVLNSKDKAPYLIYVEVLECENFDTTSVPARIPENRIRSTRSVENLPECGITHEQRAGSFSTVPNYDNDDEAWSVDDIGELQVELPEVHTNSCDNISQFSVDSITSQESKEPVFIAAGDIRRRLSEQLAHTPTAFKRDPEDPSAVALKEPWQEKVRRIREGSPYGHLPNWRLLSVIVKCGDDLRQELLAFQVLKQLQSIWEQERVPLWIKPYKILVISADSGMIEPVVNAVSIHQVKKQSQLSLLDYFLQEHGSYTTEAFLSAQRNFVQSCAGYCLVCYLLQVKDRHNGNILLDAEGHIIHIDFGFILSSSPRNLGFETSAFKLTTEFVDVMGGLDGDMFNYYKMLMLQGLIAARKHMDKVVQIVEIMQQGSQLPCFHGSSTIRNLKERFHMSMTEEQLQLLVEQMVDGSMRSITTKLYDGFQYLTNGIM
Method in brief: (§1)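 Live SK-CO-1 cells exposed to compound at 1 μM or DMSO for 4 h (KiNativ). Lysates then labeled with lysine-reactive ATP/ADP-biotin probe, and probe-labeled kinase peptides quantified by mass spectrometry. Percent inhibition of probe-dependent recovery calculated relative to DMSO-treated cells.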

[7] = biological target: Ribosomal protein S6 kinase alpha-1 (Homo sapiens) (UniProt Q15418); assay: Inhibition of RSK1 domain1 in human SKCO1 cells at 1 uM after 4 hrs using biotin labeled DLKPENILLDEEGHIK probe by mass-spectrometric analysis relative to control; details: pooled result: one value given for 3 cell lines, strains, targets or settings; method in brief: as §1
Chain of Ribosomal protein S6 kinase alpha-1 (Homo sapiens) (Q15418 whole entry, the tested form may be a part): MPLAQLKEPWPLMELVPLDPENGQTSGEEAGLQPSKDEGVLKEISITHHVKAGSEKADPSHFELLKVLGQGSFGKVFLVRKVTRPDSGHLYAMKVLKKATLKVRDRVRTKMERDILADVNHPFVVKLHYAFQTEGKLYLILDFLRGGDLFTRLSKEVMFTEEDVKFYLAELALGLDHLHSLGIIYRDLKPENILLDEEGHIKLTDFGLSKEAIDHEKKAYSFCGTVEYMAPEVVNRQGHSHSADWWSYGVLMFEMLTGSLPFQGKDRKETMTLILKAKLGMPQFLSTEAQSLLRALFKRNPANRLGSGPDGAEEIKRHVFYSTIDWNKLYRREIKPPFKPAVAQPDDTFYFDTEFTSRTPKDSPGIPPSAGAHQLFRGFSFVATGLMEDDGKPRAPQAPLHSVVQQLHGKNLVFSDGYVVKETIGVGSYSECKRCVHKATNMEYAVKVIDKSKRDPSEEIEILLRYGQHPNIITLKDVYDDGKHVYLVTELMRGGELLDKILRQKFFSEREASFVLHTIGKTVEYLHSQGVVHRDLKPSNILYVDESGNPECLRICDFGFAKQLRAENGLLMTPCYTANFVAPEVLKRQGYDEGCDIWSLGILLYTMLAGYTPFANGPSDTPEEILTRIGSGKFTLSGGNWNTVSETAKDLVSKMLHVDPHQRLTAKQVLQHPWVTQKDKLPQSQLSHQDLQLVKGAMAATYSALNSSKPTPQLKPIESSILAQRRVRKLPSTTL

[8] = biological target: T3, STE20-related kinase adapter protein beta (Homo sapiens) (UniProt Q9C0K7); assay: Inhibition of STLK6 in human SKCO1 cells at 1 uM after 4 hrs using biotin labeled SIKASHILISGDGLVTLSGLSHLHSLV probe by mass-spectrometric analysis relative to control; method in brief: as §1
T3 sequence (whole entry): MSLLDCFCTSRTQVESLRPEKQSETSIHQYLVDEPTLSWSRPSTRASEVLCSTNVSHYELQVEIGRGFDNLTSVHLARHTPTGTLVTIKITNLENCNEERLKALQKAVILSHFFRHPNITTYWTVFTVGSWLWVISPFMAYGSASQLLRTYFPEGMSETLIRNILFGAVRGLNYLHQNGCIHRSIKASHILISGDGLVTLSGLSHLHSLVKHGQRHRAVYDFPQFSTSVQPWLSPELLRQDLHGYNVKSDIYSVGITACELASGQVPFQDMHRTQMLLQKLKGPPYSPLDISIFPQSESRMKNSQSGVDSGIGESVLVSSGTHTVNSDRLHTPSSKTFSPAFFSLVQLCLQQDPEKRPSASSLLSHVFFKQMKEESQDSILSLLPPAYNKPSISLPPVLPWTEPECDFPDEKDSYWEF

Chain of Cyclin-dependent kinase 1 (Homo sapiens) (P06493 whole entry, looked up): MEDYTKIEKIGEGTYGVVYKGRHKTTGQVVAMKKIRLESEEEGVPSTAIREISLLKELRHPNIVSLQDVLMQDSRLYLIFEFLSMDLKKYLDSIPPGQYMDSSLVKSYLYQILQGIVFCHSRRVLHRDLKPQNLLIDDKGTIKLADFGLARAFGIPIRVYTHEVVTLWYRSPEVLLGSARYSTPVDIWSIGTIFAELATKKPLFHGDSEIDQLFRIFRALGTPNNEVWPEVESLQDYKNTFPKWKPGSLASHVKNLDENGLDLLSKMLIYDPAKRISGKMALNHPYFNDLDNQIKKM

Compound: C=CC(=O)Nc1ccccc1Oc1nc(Nc2cnn(CCOC)c2)ncc1Cl
- inhibition [1]: 33.1%
- inhibition [2]: -9%
- inhibition [3]: -7.5%
- inhibition [4]: 13.9%
- inhibition [5]: -8.4%
- inhibition [6]: 27.2%
- inhibition [7]: 13%
- inhibition [8]: 34.4%

Compound: C=CC(=O)Nc1ccccc1Nc1nc(Nc2ccc(N3CCN(C)CC3)cc2)ncc1Cl
- inhibition [1]: 47.7%
- inhibition [2]: 15.3%
- inhibition [3]: 42.4%
- inhibition [4]: 62.7%
- inhibition [5]: -7.2%
- inhibition [6]: 14.7%
- inhibition [7]: 42.5%
- inhibition [8]: 27.1%

Compound: COc1cc(O)c2c(c1)/C=C/C[C@H](O)[C@H](O)C(=O)/C=C\C[C@H](C)OC2=O
- inhibition [1]: 46.6%
- inhibition [2]: -3%
- inhibition [3]: 3.1%
- inhibition [4]: 85.3%
- inhibition [5]: 3.6%
- inhibition [6]: 21.8%
- inhibition [7]: 65.4%
- inhibition [8]: 24.9%
